Experimental data taken from ChEMBL document CHEMBL4118159, “Discovery of tetrahydroindazoles as a novel class of potent and in vivo efficacious gamma secretase modulators” (Bioorg Med Chem, 2018).

Biological target: Gamma-secretase
Test: Modulation of gamma secretase in human H4 cells expressing human wild type APP assessed as inhibition of amyloid beta 42 production after 22 hrs by electrochemiluminescence assay
Format: cell-based
Outline: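 H4 cells overexpressing human APPwt, 10,000/well, were exposed to compound 22 h at 37°C, 5% CO2. Supernatant was diluted with medium on an MSD anti-Aβ42 plate and detected with S-tag 6E10 (1:50, 1 h). Read-out was electrochemiluminescence.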

IC50 [nM] | Structure (SMILES)
> 30000 | CCCCCn1ncc2c1CCC(Nc1nc3c(-c4ccc(F)cc4C)cccn3n1)C2 (stereo not drawn)
740 | CCc1nnn2c1CCC(Nc1nc3c(-c4ccc(F)cc4C)cccn3n1)C2 (stereo not drawn)
160 | CCn1ncc2c1CCC(Nc1nc3c(-c4ccccc4C)cccn3n1)C2 (stereo not drawn)
180 | CCn1ncc2c1CCC(Nc1nc3c(-c4ccc(F)cc4)cccn3n1)C2 (stereo not drawn)
670 | CCn1ncc2c1CCC(Nc1nc3c(-c4ccc(C)nc4)cccn3n1)C2 (stereo not drawn)
730 | CCn1ncc2c1CCC(Nc1nc3c(-c4cnccc4C)cccn3n1)C2 (stereo not drawn)
60 | CCn1ncc2c1CCC(Nc1nc3c(-c4ccccc4Cl)cccn3n1)C2 (stereo not drawn)
200 | CCn1ncc2c1CCC(Nc1nc3c(-c4cncc(OC)c4)cccn3n1)C2 (stereo not drawn)
60 | CCCn1ncc2c1CCC(Nc1nc3c(-c4ccc(F)cc4C)cccn3n1)C2 (stereo not drawn)
9 | CCn1ncc2c1CC[C@@H](Nc1nc3c(-c4ccc(F)c(Cl)c4)cccn3n1)C2
40 | CCn1ncc2c1CCC(Nc1nc3c(-c4cncc(Cl)c4)cccn3n1)C2 (stereo not drawn)
3400 | Cc1cc(F)ccc1-c1cccn2nc(NC3CCc4c(cnn4CC(C)C)C3)nc12 (stereo not drawn)
1390 | CCc1nnc2n1CCC(Nc1nc3c(-c4ccc(F)cc4C)cccn3n1)C2 (stereo not drawn)
70 | CCn1ncc2c1CCC(Nc1nc3c(-c4ccccc4)cccn3n1)C2 (stereo not drawn)
20 | CCn1ncc2c1CCC(Nc1nc3c(-c4ccc(F)c(Cl)c4)cccn3n1)C2 (stereo not drawn)
1200 | Cc1cc(F)ccc1-c1cccn2nc(Nc3ccc4c(cnn4C)c3)nc12
500 | CCn1ncc2c1CCC(Nc1nc3c(-c4cccnc4OC)cccn3n1)C2 (stereo not drawn)
200 | CCn1ncc2c1CCC(Nc1nc3c(-c4cncc(C)c4)cccn3n1)C2 (stereo not drawn)
